Key:
[1] = target: T1, Steroid 17-alpha-hydroxylase/17,20 lyase (Rattus norvegicus, UniProt P11715); assay: Inhibition of rat microsomal 17,20-lyase component of P450-17alpha
T1 sequence (P11715 whole entry): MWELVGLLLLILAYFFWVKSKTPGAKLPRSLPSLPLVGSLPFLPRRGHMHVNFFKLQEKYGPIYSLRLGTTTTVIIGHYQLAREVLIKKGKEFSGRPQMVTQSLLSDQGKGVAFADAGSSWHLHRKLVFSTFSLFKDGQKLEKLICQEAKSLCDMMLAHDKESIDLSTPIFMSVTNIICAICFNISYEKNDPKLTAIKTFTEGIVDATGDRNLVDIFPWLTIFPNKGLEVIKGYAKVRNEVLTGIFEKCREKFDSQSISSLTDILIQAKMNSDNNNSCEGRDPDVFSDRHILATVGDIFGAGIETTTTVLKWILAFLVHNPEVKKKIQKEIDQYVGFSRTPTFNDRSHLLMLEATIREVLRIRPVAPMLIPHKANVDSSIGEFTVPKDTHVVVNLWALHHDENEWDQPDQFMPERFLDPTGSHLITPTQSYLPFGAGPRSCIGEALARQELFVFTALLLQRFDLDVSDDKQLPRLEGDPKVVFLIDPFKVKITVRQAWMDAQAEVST
In short: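 Rat testicular microsomes (final 0.23 mg/mL protein) incubated at 37 °C for 30 min in 50 mM sodium phosphate pH 7.4 with NADPH generating system and radiolabelled 17α-hydroxyprogesterone (1 μM), inhibitor added in ethanol. Ether extraction, TLC (DCM/ethyl acetate 4:1) with carrier steroids, ³H scintillation counting versus no-inhibitor controls. IC50 from five or more concentrations in triplicate, linear regression of inhibition versus log[I].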

[2] = target: T1, Steroid 17-alpha-hydroxylase/17,20 lyase; assay: Inhibition of rat microsomal 17-alpha-hydroxylase component of P450-17alpha
In short: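 Microsomal enzyme (final 0.16 mg/mL) preincubated mixture at 37 °C, 15 min reaction in 50 mM sodium phosphate pH 7.4 with NADPH generating system and radiolabelled progesterone (1.5 μM); inhibitor in ethanol. Ether extraction, TLC (DCM/ethyl acetate 7:3) with carrier steroids, ³H counting against uninhibited controls. IC50 from ≥5 concentrations in triplicate by linear regression of inhibition versus log[I].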

SMILES	IC50 [1] [µM]	IC50 [2] [µM]
O=[N+]([O-])c1ccc(Cn2ccnc2)cc1	7.17	25.4
Oc1ccc(Cn2ccnc2)cc1	8.22	72.1
Clc1cc(Cl)cc(Cn2ccnc2)c1	3.34	22.6
Brc1ccc(Cn2ccnc2)cc1	6.76	53.4
Brc1cc(Br)cc(Cn2ccnc2)c1	3.16	25.9
Cc1ccc(Cn2ccnc2)cc1	8.81	50.6
FC(F)(F)c1cc(Cn2ccnc2)cc(C(F)(F)F)c1	19.5	245
N#Cc1ccc(Cn2ccnc2)cc1	7.67	40.3
Fc1ccc(Cn2ccnc2)cc1F	9.6	70.7
Fc1ccc(Cn2ccnc2)cc1	18.4	86.6
Clc1ccc(Cn2ccnc2)cc1Cl	2.07	12.2
Ic1ccc(Cn2ccnc2)cc1	1.58	10.1
Clc1ccc(Cn2ccnc2)cc1	2.81	31.6
Fc1cc(F)cc(Cn2ccnc2)c1	11.8	83.1
c1ccc(Cn2ccnc2)cc1 [BENZYLIMIDAZOLE]	39.1	215
CC(=O)N1CCN(c2ccc(OCC3COC(Cn4ccnc4)(c4ccc(Cl)cc4Cl)O3)cc2)CC1 (configuration not stated) [KETOCONAZOLE]	1.66	3.76

Reference: ChEMBL document CHEMBL1145348, “Synthesis and biochemical evaluation of a range of potent benzyl imidazole-based compounds as potential inhibitors of the enzyme complex 17alpha-hydroxylase/17,20-lyase (P450(17alpha))” (Bioorg Med Chem Lett, 2006)
